Assay outcomes as filed in PubChem BioAssay.
A selection: hits, their analogues and other compounds. The true share with any hit is near 3.3%.
rCAG binder – molecules binding r(CAG) RNA repeats. r(CAG) RNA repeat, TO-PRO-1 dye displacement fluorescence. inhibition, % at 3 µM. actives 1.3% (n = 370,000). AID 651821;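 active = inhibition above the plate cutoff, the mean of all test compounds on that plate plus 3 SD, cut at about 35% in these data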;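 also: higher means more dye released from RNA so lower well fluorescence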
HTRA1 inhibitor – blocks human HTRA1 serine peptidase | actives 0.5% (n = 340,000) | Q92743 | AID 504803 | inhibition, % at 5.96 µM | recombinant HTRA1, FP-rhodamine activity-based probe, fluorescence polarization; in the data active = inhibition above about 36%
ABHD4 inh – ABHD4 (mouse) inhibition, primary FP screen. purified mABHD4, FP-Rh probe fluorescence polarization. inhibition, % at 8.92 µM. AID 720543. actives 0.54% (n = 370,000);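 active = inhibition exceeding the mean over every tested compound plus 3 SD, cut at about 30% in these data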
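Test system: mouse ABHD4 enzyme, wild type. Reagent: FP-Rh fluorescent activity-based probe, added after compound pre-incubation. Timing: pre-incubation 45 min, probe exposure 60 min, at 25 °C. Technique: FP readout, ex 525 nm / em 598 nm. Benchmarks: high control S159A mutant with DMSO, low control median of compound wells.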
SIAE inh – blocks human sialic acid acetylesterase | SIAE FP-Rh probe binding, fluorescence polarization | inhibition, % at 9.66 µM | Q9HAT2 | AID 1053197 | actives 0.69% (n = 370,000);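 active = inhibition above a cutoff: mean of compounds within the control limits plus 3 SD of those, cut at about 17% in these data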
PRMT1 inh – PRMT1 (human) inhibition, primary screen; recombinant PRMT1, activity-based probe fluorescence polarization; inhibition, % at 2.79 µM; actives 1.3% (n = 370,000); AID 652257;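 active = inhibition above about 21% made by adding two undisclosed values, limit read from the data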
Target sequence (Q99873 whole entry, looked up): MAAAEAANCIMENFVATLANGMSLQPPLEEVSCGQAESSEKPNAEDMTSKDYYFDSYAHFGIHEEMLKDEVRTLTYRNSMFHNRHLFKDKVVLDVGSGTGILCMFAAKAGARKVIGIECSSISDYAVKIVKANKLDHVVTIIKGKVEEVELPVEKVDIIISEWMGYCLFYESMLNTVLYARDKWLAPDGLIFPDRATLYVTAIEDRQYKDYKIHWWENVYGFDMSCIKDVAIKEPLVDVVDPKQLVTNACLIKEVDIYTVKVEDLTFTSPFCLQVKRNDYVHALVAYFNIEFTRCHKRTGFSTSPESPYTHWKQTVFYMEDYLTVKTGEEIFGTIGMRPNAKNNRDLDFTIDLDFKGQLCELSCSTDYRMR
rCAG binder conf – r(CAG) RNA repeat binding, confirmation; shares compounds with rCAG binder; TO-PRO-1 dye displacement fluorescence; inhibition, % at 3 µM; actives 70% (n = 4,300); AID 652065;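 active = inhibition above a per-plate cutoff, the mean inhibition of sample wells plus 3 SD, cut at about 35% in these data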;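 also: loss of TO-PRO-1 fluorescence as compound displaces dye from 1x1 AA loop RNA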
dCAG dye counter – DNA CAG dye complex inhibition counter-screen | actives 94% (n = 4,300) | AID 652068 | shares compounds with rCAG binder | inhibition, % at 3 µM | d(CAG) DNA oligo TO-PRO-1 dye displacement, fluorescence;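 active = inhibition above its plate's cutoff, the mean test-well inhibition plus 3 SD, cut at about 4.8% in these data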;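 also: hits displace the dye from DNA and so lower well fluorescence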
dCAG dye DR – counter-screen for rCAG binders: inhibitors of DNA CAG TO-PRO-1 complex; DNA CAG/GTC duplex TO-PRO-1 dye displacement fluorescence; IC50, µM; AID 686960; actives 20% (n = 250); shares compounds with rCAG binder; in the data active = IC50 below about 10 µM
Of the large screens only hits and unclear results are named; the others gave an inactive call (follow-up assays come after a bar, where shown).

Cc1[nH]n(-c2ccccc2)c(=O)c1C(c1cccc([N+](=O)[O-])c1O)c1c(C)[nH]n(-c2ccccc2)c1=O	rCAG binder 79 | rCAG binder conf 46 | dCAG dye counter 13
O=C(Nc1nc2c(F)cc(F)cc2s1)c1ccco1	none
O=C1[C@H](Cc2ccccc2)NCC=CC[C@H](c2ccc(Cl)cc2)N1Cc1ccc(Cl)cc1	none
COc1ccc([C@H]2CC(=O)C=C(c3ccc(C)c([N+](=O)[O-])c3)C2)cc1	none
COc1ccc([C@@H]2CC=C(C(=O)O)[C@H](c3ccc(Br)cc3)N2S(=O)(=O)c2ccc(C)cc2)cc1OC	rCAG binder 47 | rCAG binder conf 43 | dCAG dye counter 14
Cc1ccc(NC(=S)N(Cc2cccc(Br)c2)CC2CCC(C(=O)O)CC2)cc1Cl (stereo unspecified)	rCAG binder 44 | rCAG binder conf 60 | dCAG dye counter 21 | dCAG dye DR inactive
Cc1ccc2sc(NNC(=O)c3cc(-c4cccs4)nc4ccccc34)nc2c1C	none (no result: HTRA1 inhibitor)
O=C(NN=C1CCCCCC1)c1cc2ccccc2cc1O	none
COc1cc(/C=C2\SC(=S)N(CC(=O)O)C2=O)ccc1OS(=O)(=O)c1ccc(C)cc1	rCAG binder 81 | rCAG binder conf 86 | dCAG dye counter 56
O=C(Nc1ccccc1C(=O)O)c1cc(S(=O)(=O)N2CCOCC2)c(Br)s1	rCAG binder 47 | rCAG binder conf 67 | dCAG dye counter 36
CC(CNC(=O)CCS(=O)(=O)c1ccc2c(c1)oc(=O)n2C)c1ccccc1 (stereo unspecified)	none
C#CCNC(=O)C[C@@H]1C(=O)N2CCCC3=C2[C@@]1(C(=O)OCC)CCC3	rCAG binder 35 (no result: HTRA1 inhibitor) | rCAG binder conf inactive | dCAG dye counter inactive
COc1ccc(CN2C(=O)COc3ccccc3C2c2nnnn2C2CCCCC2)cc1 (stereo unspecified)	none (no result: HTRA1 inhibitor)
Cc1cc(/C=C2/C(=N)N3C(=NC2=O)SN=C3S(C)(=O)=O)c(C)n1-c1ccccc1F	rCAG binder 80 | rCAG binder conf 83 | dCAG dye counter 56
C[C@H]1COc2c3ccccc3nn21	none (no result: HTRA1 inhibitor)
CCOc1ccccc1NC(=O)C(NCCN(C)C)c1ccccc1 (stereo unspecified)	none
CC1CN(C(=O)c2cccc(S(=O)(=O)Nc3cc(Cl)ccc3Cl)c2)CC(C)O1 (stereo unspecified)	rCAG binder 41 | rCAG binder conf inactive | dCAG dye counter 5.5
C=CCn1c(Cc2cccs2)nnc1SCC(=O)Nc1ccc2c(c1)OCO2	none (no result: HTRA1 inhibitor)
O=C(O)c1cc(S(=O)(=O)Nc2ccc(OCc3ccccc3)cc2)ccc1Br	rCAG binder 44.8 | rCAG binder conf inactive | dCAG dye counter 7.5
CCN(CC(=O)NC1CCS(=O)(=O)C1)S(=O)(=O)c1c(C)c(C)cc(C)c1C (stereo unspecified)	none
Cc1cc(NC(=O)Cc2cn(Cc3ccccc3)c3ccccc23)ccc1Oc1cccnc1	none (no result: HTRA1 inhibitor)
Cc1cccc2nc(C(=O)Nc3cccc(C(=O)NC4CC4)c3)cn12	none
CCCCCCCCN1C(=O)[C@@H](CC(=O)N2CCSCC2)C[C@@]2(C(=O)OC)C1=C[C@H](C1CCCC1)O[C@@H]2C	none (no result: HTRA1 inhibitor)
Cc1ccn2c(Nc3ccccc3C)c(-c3cccnc3)nc2c1	none
C=CCN1C(C(=O)OC)CN(Cc2cn(Cc3ccc(C)cc3)nn2)CCS1(=O)=O (stereo unspecified)	none (no result: HTRA1 inhibitor)
Cc1ccc(C)c2c1[nH]c1ccc([N+](=O)[O-])cc12	rCAG binder 40 | rCAG binder conf inactive | dCAG dye counter 14
CCOc1ccc([C@@H]2CC=C(C(=O)O)[C@H](c3ccc(Cl)cc3)N2S(=O)(=O)c2ccc(C)cc2)cc1	rCAG binder 59 | rCAG binder conf 74 | dCAG dye counter 37
CCS(=O)(=O)NCc1ccc2c(c1)cc(C)n2C	none
CC(C)(C)c1ccc(CC(=O)N2CCC2(C)C(=O)NS(=O)(=O)c2ccc(Cl)s2)cc1 (stereo unspecified)	rCAG binder 62 (no result: HTRA1 inhibitor) | rCAG binder conf 61 | dCAG dye counter 24
N=C1/C(=C\c2ccc(Br)o2)C(=O)N=C2SC(CC(=O)N3CCOCC3)=NN12	rCAG binder 36 | rCAG binder conf inactive | dCAG dye counter 5.1
CCOc1ccc2nc(SCc3ccc(CC(=O)O)cc3)c(C#N)cc2c1	rCAG binder 60 | rCAG binder conf 55 | dCAG dye counter 20
CCOC(=O)c1sc2ccc(S(=O)(=O)N3CCOCC3)cc2c1N	none
CCOc1ccc(NS(=O)(=O)c2ccc(C(=O)NNC(=O)c3ccccc3O)cc2)cc1	rCAG binder 34.8 | rCAG binder conf inactive | dCAG dye counter inactive
COc1ccc(CN(C)S(=O)(=O)c2nnc(NC(=O)c3cccc(OC)c3)s2)cc1	rCAG binder 67 | rCAG binder conf 58 | dCAG dye counter 23
CC1CN(C(=O)c2cccc(S(=O)(=O)Nc3ccccc3Cl)c2)CC(C)O1 (stereo unspecified)	none
O=C(CSc1ncnc2scc(-c3ccccc3)c12)Nc1ccc(C(=O)O)cc1	rCAG binder 35 | rCAG binder conf 35 | dCAG dye counter 10
O=c1oc(-c2ccccc2NS(=O)(=O)c2ccc3ccccc3c2)nc2ccccc12	rCAG binder 66.4 | rCAG binder conf 37.1 | dCAG dye counter 11.6
O=C(O)CCN1C(=O)c2ccc(NC(=O)C(c3ccccc3)c3ccccc3)cc2C1=O	rCAG binder 48 | rCAG binder conf 35 | dCAG dye counter 8.0
Cc1nc(NS(=O)(=O)c2ccccc2)sc1C(=O)NN	rCAG binder 83 (no result: HTRA1 inhibitor) | rCAG binder conf inactive | dCAG dye counter inactive
CC(=O)N(C)c1ccc(N=Cc2cc3c(cc2[N+](=O)[O-])OCO3)cc1	none
CCCCOc1ccc(NC(=O)Nc2nnc(C)s2)cc1	rCAG binder 37 | rCAG binder conf inactive | dCAG dye counter 8.2
O=c1[nH]c(=O)n(Cc2ccco2)c2c1C(C(F)(F)F)(C(F)(F)F)N=C(CCc1ccccc1)N2	none
COc1ccc(OC)c(/C=C/C(=O)OCC(=O)Nc2nnc(-c3ccccc3)o2)c1	rCAG binder 45 | rCAG binder conf 41 | dCAG dye counter 15
COc1ccccc1C(=O)NC1CCCCN(C)C1=O (stereo unspecified)	none (no result: HTRA1 inhibitor)
O=C1OC(c2ccccc2)=N/C1=C/c1cccc(OC(=O)c2cccs2)c1	none
C=CCC12C[C@@]3(O[C@H](c4ccc(C(F)(F)F)cc4)N=C3C[C@H](c3ccc(OC)cc3)[C@H]1C)N(Cc1ccc3c(c1)OCO3)C2=O	none (no result: HTRA1 inhibitor)
